Compound activity deposited in PubChem BioAssay by Johns Hopkins Ion Channel Center.
MrgX1 PAM: human MrgX1 positive allosteric modulation, primary screen | B-score at 10 µM | actives 0.63% (n = 310,000) | MrgX1-HEK293, Fluo-4 calcium flux, FDSS; stronger effect = higher value | Q96LB2 | AID 588675;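 active = plate-corrected calcium response at least 3 library SD above typical, normal starting fluorescence, not activating the receptor alone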;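 also: compound read alongside a low EC10 to EC30 dose of BAM8-22 agonist; peak minus trough fluorescence over baseline measured at the second addition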
Target sequence (Q96LB2 whole entry, looked up): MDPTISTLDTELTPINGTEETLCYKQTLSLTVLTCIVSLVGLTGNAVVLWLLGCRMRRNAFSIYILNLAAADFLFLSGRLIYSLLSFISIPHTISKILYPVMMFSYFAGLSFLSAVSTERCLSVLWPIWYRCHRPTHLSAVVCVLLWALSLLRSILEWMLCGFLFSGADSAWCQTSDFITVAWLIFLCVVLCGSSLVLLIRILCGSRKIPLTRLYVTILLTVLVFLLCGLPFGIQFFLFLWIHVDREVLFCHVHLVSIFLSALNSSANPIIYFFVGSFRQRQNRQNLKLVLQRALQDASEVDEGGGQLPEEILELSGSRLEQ
RGS4 inh: human RGS4 inhibition; actives 0.45% (n = 310,000); HEK293 M3R/RGS4 inducible, Fluo-4 calcium flux; stronger effect = higher value; triggered by carbachol at its EC20; B-score at 10 µM; P49798;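 active = B-score, a plate-corrected calcium signal, over three deviations above library mean, with baseline fluorescence within five deviations of library mean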;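 also: RGS4 expression induced by doxycycline in cells with stable M3 receptor; B-score is computed from the integrated fluorescence ratio over baseline after carbachol; higher B-score means a larger calcium signal and so more RGS4 inhibition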
Target sequence (P49798 whole entry, looked up): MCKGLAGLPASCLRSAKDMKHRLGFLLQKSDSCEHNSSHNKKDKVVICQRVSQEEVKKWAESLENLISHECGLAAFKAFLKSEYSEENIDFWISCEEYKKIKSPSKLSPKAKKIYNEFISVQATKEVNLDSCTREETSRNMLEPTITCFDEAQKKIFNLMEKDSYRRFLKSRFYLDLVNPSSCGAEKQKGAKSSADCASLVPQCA
MrgX1 agonist: activates human MrgX1 receptor signaling | Q96LB2 | actives 0.44% (n = 310,000) | MrgX1-HEK293 cells, Fluo-4 calcium fluorescence, agonist mode; stronger effect = higher value | AID 588627 | B-score at 10 µM;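 active = calcium response B-score plate-corrected fluorescence ratio at least 3 library SD, with starting fluorescence B-score inside 5 SD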
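Assay system: MrgX1-expressing HEK293 cells / Amount: fifteen thousand cells per well / Doses: test compound in the initial addition of three / Timing: cells plated overnight, dye loaded 0.5 h 37 °C, 0.5 h room temperature / Technique: kinetic calcium dye fluorescence, Fluo-4 NW / Control set: positive and negative controls per plate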
RGS4 act: RGS4 potentiation or activation; HEK293 M3R/inducible RGS4, carbachol calcium flux Fluo4; stronger effect = lower value; B-score at 10 µM; AID 463111; actives 0.92% (n = 310,000);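 active = B-score of the integrated calcium signal more than 4 SD below the library mean, with starting fluorescence not abnormally high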;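 also: negative B-score means reduced calcium response which marks RGS4 activation or potentiation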
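System – HEK293 FlpIn-TREx cells, stable M3R, doxycycline-inducible RGS4 · Reagent – ECmax carbachol challenge · Times – compound preincubation 20 min at room temperature before agonist · Technique – Fluo4 fluorescence kinetic imaging of calcium · Measure – B score of integrated Fluo4 ratio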
MrgX1 antag: human MrgX1 receptor antagonism, primary screen; Q96LB2; MRGX1-HEK293 calcium flux, Fluo-4, BAM8-22 antagonism; stronger effect = lower value; B-score at 10 µM; actives 1.3% (n = 310,000); AID 588676;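 active = calcium-response B-score plate-corrected more than 3 library SD below zero, starting fluorescence within 5 deviations, no agonist response on first addition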;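 also: peak minus trough fluorescence over baseline after final BAM8-22 challenge near maximal dose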
Hits are given with their value; n = inactive; x = no result shown. A selection: hits, their analogues and other compounds. The true share with any hit is near 3.5%.

SMILES	MrgX1 PAM	RGS4 inh	MrgX1 agonist	RGS4 act	MrgX1 antag
CCc1ccccc1NC(=O)CNC(=O)c1ccccc1OCc1c(C)noc1C	n	n	n	n	n
CCCOC(=O)CCCCC1SCC(NC(=O)OC)C1NC(=O)OC (configuration not stated)	n	n	n	n	-8.1
CC1CCN(c2cc(N)c(Cl)cc2[N+](=O)[O-])CC1	7.3	n	n	n	n
CCCN1C(=O)/C(=C/C=C2\N(CC)c3ccccc3C2(C)C)SC1=S	12	n	n	n	n
Cc1ccc(-n2nc3ccc(NC(=O)/C=C/c4ccco4)cc3n2)cc1	n	n	n	n	-6.28
Cc1ccc(/C=C/C2=NN(Cc3ccccc3)C(=O)CC2)cc1	n	n	n	n	n
COc1ccc(C(=O)Nc2nccs2)cc1	n	n	n	n	n
CCOc1cc(/C=C2/C(=N)N3OC(C)=CC3=NC2=O)ccc1OC(=O)c1ccco1	n	n	n	n	n
CC(=O)c1c(C)[nH]c(C(=O)N(CCc2ccccc2)Cc2ccccc2)c1C	n	n	n	n	n
CC(Oc1ccc(-c2ccccc2)c(F)c1)c1ccn(S(=O)(=O)c2ccc(Br)cc2)n1 (configuration not stated)	n	n	n	n	-5.7
CS(=O)(=O)N(CC(=O)Nc1ccc(S(=O)(=O)N2CCCC2)cc1)c1ccccc1F	n	n	n	n	n
O=C(c1ccc([N+](=O)[O-])cc1)N1CCSC1c1cccc(Cl)c1 (configuration not stated)	n	n	n	-7.5	n
Cc1cccn2c(=O)c(C=Nc3ccc(Cl)cc3)c(NCCO)nc12	n	n	n	n	n
Cc1c(C=O)c2ccccn2c1C(=O)c1ccccc1	n	n	n	n	n
CN(C)CCN(C(=O)c1ccc(C(=O)c2ccccc2)cc1)c1nc2cc3c(cc2s1)OCO3	n	n	n	n	n
COCCNC(=O)c1ccc2c(c1)ncn2-c1cccc(C)c1	n	n	n	n	n
CCC(Sc1ccc(C(=O)O)cc1)C(=O)O (configuration not stated)	n	n	n	n	n
C=CCNC(=S)NNC(=O)c1ccccc1	n	n	n	n	n
COc1ccc(NC(=O)CSc2nnc(Cn3nnc4ccccc43)n2C)cc1	n	x	n	x	n
CCOC(=O)C1CCN(S(=O)(=O)c2ccc3c(c2)CC(=O)N3C)CC1	n	n	39	n	n
COc1ccc(-n2c3c(cc(C#N)c2=O)C(=O)CCC3)cc1	11	n	n	n	n
CCOC(=O)c1c(-c2cccc([N+](=O)[O-])c2)csc1NC(=O)C1CC1	n	n	n	-7.7	n
CCN1CCN(c2cc(C)c3cc(NC(=S)N(CC)CC)ccc3n2)CC1	n	n	n	n	n
O=C(NCc1cnc2ccccn12)C1CCC(=O)N(Cc2ccccc2F)C1 (configuration not stated)	n	n	n	n	n
O=C(NCCCN1CCOCC1)c1cc(-c2ccc(Cl)s2)nc2ccccc12	n	n	n	n	-7.4
SMILES	MrgX1 PAM	RGS4 inh	MrgX1 agonist	RGS4 act	MrgX1 antag
CCOC(=O)C1=C(c2ccccc2)NC(N)=NC1c1ccc(OCc2ccc(C(=O)OC)cc2)cc1 (configuration not stated)	n	n	n	-7	n
O=C(Cc1ccc(Cl)cc1)Nc1ccccc1N1CCN(C(=O)c2ccccc2)CC1	n	n	n	-7.1	n
NC1=NC[C@@H](Cc2ccc(O)cc2)N1CCc1cccc2ccccc12	n	n	n	n	n
CCOC(=O)CSc1nc(-c2ccccc2)nc2c1oc1ccccc12	n	n	n	-7.3	n
NS(=O)(=O)c1ccc(CCNCc2cc(Cl)ccc2OCc2ccccc2)cc1	n	n	n	n	-7.2
COC(=O)C1=C(C)NC(=O)NC1c1ccco1 (configuration not stated)	n	n	n	n	n
O=C(CCl)N1N=C(c2ccco2)CC1c1ccco1 (configuration not stated)	n	n	n	n	n
NC(=O)C1CCN(CC(=O)N2N=CCC2c2ccccc2)CC1 (configuration not stated)	n	n	n	n	-5.8
CCCOC(=O)/C(C(N)=NCc1ccccc1)=C(\O)OCCC	n	n	28	n	n
O=C(CN1C(=O)/C(=C/c2c(F)cccc2Cl)Oc2ccccc21)NCc1ccco1	n	n	n	n	-6.6
COc1cc(OC)c(OC)cc1/C=C1\Oc2cc(OS(C)(=O)=O)ccc2C1=O	n	n	n	n	-7.4
CCn1c(C)cc(/C=C2/SC(=S)NC2=O)c1C	n	n	n	n	n
CC(C)CCNC(=O)CSc1nnc(-c2ccc(S(=O)(=O)N3CCCC3)cc2)n1C	n	n	n	n	-5.4
CCOC(=O)C1(C)NC(c2ccc(O)cc2)C2C(=O)N(c3ccccc3)C(=O)C21 (configuration not stated)	n	n	n	n	n
Cc1cc(C=C2C(=O)c3ccccc3C2=O)c(C)n1-c1cccc(C(=O)O)c1	10	n	n	n	n
COc1ccccc1N(CC(=O)NCc1ccc(F)cc1)C(=O)CCC(=O)Nc1nccs1	n	n	n	n	n
CC(C)n1nc(C(=O)Nc2ccccc2N2CCOCC2)c2ccccc2c1=O	n	n	n	n	n
COc1ccc(-c2noc(CCC(=O)N3CCN(c4cc(C)ccc4C)CC3)n2)cc1	n	n	n	-7	n
O=C(Nc1ncc(S(=O)(=O)c2ccc([N+](=O)[O-])cc2)s1)c1cccc2ccccc12	n	n	n	-7.65	n
O=Cc1cc2ccccc2nc1SCCCF	n	n	n	n	-5.83
COC(=O)c1ccccc1NC(=O)c1ccccc1SC	n	n	n	n	n
CN1/C(=C/C2CC(=O)N(c3cccc4ccccc34)C2=O)C(C)(C)c2ccccc21 (configuration not stated)	n	n	n	n	n
CN1CCCC(OC(=O)c2cc(Cl)cc(Cl)c2)C1 (configuration not stated)	n	n	n	n	n
C=CCn1c(Sc2ncc([N+](=O)[O-])s2)n[nH]c1=O	n	n	n	-8	-9.2
CCOCCCN(C)C1CCN(C(=O)c2oc3ccccc3c2NC(=O)c2ccc([N+](=O)[O-])cc2)CC1	n	n	n	n	n
Cc1ccc(S(=O)(=O)CC(=O)c2ccc3c(c2)OCCO3)cc1	n	n	n	n	n
CCCC[n+]1c2ccccc2cc2ccccc21	n	n	32.1	n	n
CN(C)S(=O)(=O)Oc1cccc(C(=O)Nc2ccccc2Cl)c1	n	n	n	n	n
Cc1cccc(COCC(CC(C)C)N2CCN(C(=O)c3ccc(C(C)(C)C)cc3)CCC2=O)c1 (configuration not stated)	n	n	n	n	n
COc1ccc(-c2cc(C(=O)N(C)Cc3ccccc3F)c3ccccc3n2)cc1OC	n	n	n	-8.25	n
